The record followed here is ChEMBL document CHEMBL2424582, “Structure-kinetic relationships--an overlooked parameter in hit-to-lead optimization: a case of cyclopentylamines as chemokine receptor 2 antagonists” (J Med Chem, 2013).

pKi: −log10 of the molar value.

Assay [1] has as its target T1, C-C chemokine receptor type 2 (Homo sapiens, UniProt P41597). Nature of the assay: Displacement of [3H]INCB3344 from human CCR2 receptor expressed in human U2OS cell membrane assessed as kinetic rate index at Ki by dual-point competition association assay relative to control.
Target sequence in this assay (P41597 whole entry, looked up): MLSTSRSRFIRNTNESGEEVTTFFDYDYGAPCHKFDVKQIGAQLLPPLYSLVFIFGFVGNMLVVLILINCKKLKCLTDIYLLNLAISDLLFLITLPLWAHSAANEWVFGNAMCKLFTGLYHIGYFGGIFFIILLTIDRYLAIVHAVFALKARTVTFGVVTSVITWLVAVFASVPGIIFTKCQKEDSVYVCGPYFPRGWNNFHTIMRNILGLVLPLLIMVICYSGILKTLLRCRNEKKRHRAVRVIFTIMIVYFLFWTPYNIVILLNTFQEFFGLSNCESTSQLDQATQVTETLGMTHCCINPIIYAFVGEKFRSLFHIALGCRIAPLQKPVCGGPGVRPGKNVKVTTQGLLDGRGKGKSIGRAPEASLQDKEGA
Assay [2] concerns the target T1, C-C chemokine receptor type 2. Nature of the assay: Displacement of [125I]-CCL2 from human CCR2 receptor expressed in human U2OS cell membranes. A digest of the protocol:
(§1)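 Membranes from U2OS cells stably expressing human CCR2 were used in a ¹²⁵I-CCL2 displacement binding assay. The cells were grown at 37 °C, 5% CO₂ in McCoy's 5a with 10% FCS plus G418, hygromycin and zeocin selection. Ki was derived from IC₅₀ by the Cheng–Prusoff equation. Weak binders are reported as percent displacement at 1 μM. n = 3.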
Target sequence in this assay (P41597 whole entry): as the sequence (P41597 whole entry, looked up) above

For assay [3] the target is unchanged. The experiment in a line: Displacement of [125I]-CCL2 from human CCR2 receptor expressed in human U2OS cell membrane at 1 uM relative to control. Format: cell membranes. The essentials:
as §1
Target sequence in this assay (P41597 whole entry, looked up): as above

Assay [4] has the same target. Nature of the assay: Displacement of [3H]INCB3344 from human CCR2 receptor expressed in human U2OS cell membrane assessed as residence time.
Target sequence in this assay (P41597 whole entry, looked up): as above

Regarding `CC(C)[C@]1(C(=O)NCc2cc(C(F)(F)F)cc(C(F)(F)F)c2)CC[C@@H](NC2CCc3c(C#N)cccc32)C1` (some centres undefined), in assay [1], the Ratio came to 0.8. The pKi in assay [2] was 7.15. Consider `CC(C)[C@]1(C(=O)NCc2cc(C(F)(F)F)cc(C(F)(F)F)c2)CC[C@@H](NCCCc2ccccc2)C1`, for which the pKi in assay [2] was 6.87. `CC(C)[C@]1(C(=O)NCc2cc(C(F)(F)F)cc(C(F)(F)F)c2)CC[C@@H](NC2CCc3cc(F)ccc32)C1` (some centres undefined) showed an inhibition in assay [3] of 30%.

Consider `CC(C)[C@]1(C(=O)NCc2cc(C(F)(F)F)cc(C(F)(F)F)c2)CC[C@@H](NC2CCc3cc(Br)ccc32)C1` (stereo in doubt; 22b) [listing 1 of 2 here], for which the pKi in assay [2] was 6.54.

As for `CC(C)[C@]1(C(=O)NCc2cc(C(F)(F)F)cc(C(F)(F)F)c2)CC[C@@H](NC2CCc3cc(Br)ccc32)C1` (single isomer, unassigned; diastereomer 1) [listing 1 of 2 here], the TIME in assay [4] amounted to 2.25 h. In turn, `CC(C)[C@]1(C(=O)NCc2cc(C(F)(F)F)cc(C(F)(F)F)c2)CC[C@@H](NC2CCc3cc(Br)ccc32)C1` (single isomer, unassigned; diastereomer 1) [listing 2 of 2 here] had a negative logarithm of the Ki (pKi) in assay [2] of 8.44. With `CC(C)[C@]1(C(=O)NCc2cc(C(F)(F)F)cc(C(F)(F)F)c2)CC[C@@H](NC2CCSCC2)C1`, the TIME in assay [4] was 0.0717 h. The pKi in assay [2] was 7.51. On to `CC(C)[C@]1(C(=O)NCc2cc(C(F)(F)F)cc(C(F)(F)F)c2)CC[C@@H](NC2CCc3ccc(C#N)cc32)C1` (some centres undefined), for which, in assay [1], the Ratio amounted to 0.6. In assay [2], this compound gave a pKi of 7.27. Taken in the same sequence, the figures for `COc1cccc2c1CCCC2N[C@@H]1CC[C@@](C(=O)NCc2cc(C(F)(F)F)cc(C(F)(F)F)c2)(C(C)C)C1` (some centres undefined) were 0.7 and 7.57. In the case of `CC(C)[C@]1(C(=O)NCc2cc(C(F)(F)F)cc(C(F)(F)F)c2)CC[C@@H](NC2CCc3cc(Br)ccc32)C1` (mixture of isomers) [listing 1 of 2 here], the TIME in assay [4] was 1.57 h. Further, the Ratio in assay [1] was determined as 1.1. `CC(C)[C@]1(C(=O)NCc2cc(C(F)(F)F)cc(C(F)(F)F)c2)CC[C@@H](NC2CCOCC2)C1`: the TIME in assay [4] worked out at 0.04 h. The compound also gave a negative-log Ki (pKi) in assay [2] of 8.17. For `Cc1ccc2c(c1)C(N[C@@H]1CC[C@@](C(=O)NCc3cc(C(F)(F)F)cc(C(F)(F)F)c3)(C(C)C)C1)CC2` (some centres undefined), in assay [1], the Ratio worked out at 0.8. In addition, the pKi in assay [2] is 7.26. `COc1cccc2c1CCC2N[C@@H]1CC[C@@](C(=O)NCc2cc(C(F)(F)F)cc(C(F)(F)F)c2)(C(C)C)C1` (some centres undefined) displayed an inhibition in assay [3] of 30%. `CC(C)[C@]1(C(=O)NCc2cc(C(F)(F)F)cc(C(F)(F)F)c2)CC[C@@H](NC2CCCc3c(Br)cccc32)C1` (some centres undefined): the inhibition in assay [3] came to 48%. As for `CC(C)[C@]1(C(=O)NCc2cc(C(F)(F)F)cc(C(F)(F)F)c2)CC[C@@H](NCc2ccccc2)C1`, in assay [2], the negative logarithm of the Ki (pKi) is 6.36. With `CC(C)[C@]1(C(=O)NCc2cc(C(F)(F)F)cc(C(F)(F)F)c2)CC[C@@H](NC2CCc3c(N)cccc32)C1` (some centres undefined), in assay [1], the Ratio turned out to be 0.8. The pKi in assay [2] is 7.37. On to `CC(C)[C@]1(C(=O)NCc2cc(C(F)(F)F)cc(C(F)(F)F)c2)CC[C@@H](NC2CCCc3ccccc32)C1` (some centres undefined), for which, in assay [4], the TIME was found to be 0.0933 h. The Ratio in assay [1] was 0.6. Further, in assay [2], the negative logarithm of the Ki (pKi) was 7.48. `COc1ccc2c(c1OC)CCC2N[C@@H]1CC[C@@](C(=O)NCc2cc(C(F)(F)F)cc(C(F)(F)F)c2)(C(C)C)C1` (some centres undefined) showed a pKi in assay [2] of 6.89. On to `CC(C)[C@]1(C(=O)NCc2cc(C(F)(F)F)cc(C(F)(F)F)c2)CC[C@@H](NC2CCCCC2)C1`, for which the TIME in assay [4] was 0.0317 h. The compound further showed a pKi in assay [2] of 6.96. Take `CC(C)[C@]1(C(=O)NCc2cc(C(F)(F)F)cc(C(F)(F)F)c2)CC[C@@H](NC2CCCc3c(C(=O)O)cccc32)C1` (some centres undefined): the inhibition in assay [3] is 0%.

`CC(C)[C@]1(C(=O)NCc2cc(C(F)(F)F)cc(C(F)(F)F)c2)CC[C@@H](NC2CCc3cc(Br)ccc32)C1` (mixture of isomers) [listing 2 of 2 here] showed a pKi in assay [2] of 8.14.

Turning to `CC(C)[C@]1(C(=O)NCc2cc(C(F)(F)F)cc(C(F)(F)F)c2)CC[C@@H](NC2CCc3ccccc32)C1` (some centres undefined), in assay [4], the TIME was found to be 0.158 h. Moreover, in assay [1], the Ratio was found to be 0.7. In addition, the pKi in assay [2] is 7.30.

`Cc1cccc2c1CCC2N[C@@H]1CC[C@@](C(=O)NCc2cc(C(F)(F)F)cc(C(F)(F)F)c2)(C(C)C)C1` (some centres undefined) registered an inhibition in assay [3] of 26%. For the compound `CC(C)[C@]1(C(=O)NCc2cc(C(F)(F)F)cc(C(F)(F)F)c2)CC[C@@H](NC2CCc3cc(O)ccc32)C1` (some centres undefined), in assay [1], the Ratio worked out at 0.7. The compound also gave a negative-log Ki (pKi) in assay [2] of 7.54. For `CC(C)[C@]1(C(=O)NCc2cc(C(F)(F)F)cc(C(F)(F)F)c2)CC[C@@H](NC2CCc3cc(Br)ccc32)C1` (stereo in doubt; 22b) [listing 2 of 2 here], the TIME in assay [4] turned out to be 1.28 h. In the case of `CC(C)[C@]1(C(=O)NCc2cc(C(F)(F)F)cc(C(F)(F)F)c2)CC[C@@H](NC2CCCc3c(O)cccc32)C1` (some centres undefined), in assay [1], the Ratio is 0.8. In addition, the pKi in assay [2] is 7.46. Turning to `CC(C)[C@]1(C(=O)NCc2cc(C(F)(F)F)cc(C(F)(F)F)c2)CC[C@@H](NC2CCc3ccc(Cl)cc32)C1` (some centres undefined), the inhibition in assay [3] turned out to be 28%. On to `COc1ccc2c(c1)CCC2N[C@@H]1CC[C@@](C(=O)NCc2cc(C(F)(F)F)cc(C(F)(F)F)c2)(C(C)C)C1` (some centres undefined), for which the Ratio in assay [1] was 0.6. In assay [2], the negative logarithm of the Ki (pKi) is 8.21. With `CC(C)[C@]1(C(=O)NCc2cc(C(F)(F)F)cc(C(F)(F)F)c2)CC[C@@H](NC2CCc3c(O)cccc32)C1` (some centres undefined), the Ratio in assay [1] amounted to 0.6. Besides, the pKi in assay [2] was 7.07.

In the case of `COc1cc2c(cc1OC)C(N[C@@H]1CC[C@@](C(=O)NCc3cc(C(F)(F)F)cc(C(F)(F)F)c3)(C(C)C)C1)CC2` (some centres undefined), in assay [1], the Ratio is 0.7. In addition, the pKi in assay [2] was 8.41. In the case of `CC(C)[C@]1(C(=O)NCc2cc(C(F)(F)F)cc(C(F)(F)F)c2)CC[C@@H](NC2CCc3cc4c(cc32)OCO4)C1` (some centres undefined), in assay [1], the Ratio is 0.6. Also, in assay [2], the pKi is 8.20. Regarding `CC(C)[C@]1(C(=O)NCc2cc(C(F)(F)F)cc(C(F)(F)F)c2)CC[C@@H](NC2CCc3cc(Cl)ccc32)C1` (some centres undefined), in assay [4], the TIME came out at 0.933 h. In addition, the Ratio in assay [1] worked out at 1.1. Also, in assay [2], the negative-log Ki (pKi) was 7.74. Compound `CC(C)[C@]1(C(=O)NCc2cc(C(F)(F)F)cc(C(F)(F)F)c2)CC[C@@H](NCCc2ccccc2)C1` had a negative-log Ki (pKi) in assay [2] of 5.62.
